Converted amounts (≈) assume the structure as drawn. The source made the active and inactive calls.

Experiment [1] relates to Escherichia coli. Briefly: Antibacterial activity against Escherichia coli assessed as growth inhibition at 100 umol/L after 8 hrs by ELISA plate reader analysis relative to control. To be noted: read-out: GI. Type of experiment: functional. Put shortly: (§1)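 Bacteria were seeded at 1×10^5 CFU/mL in LB, and compound was added to 100 µmol/L final. Compounds came from DMSO stock, with DMSO ≤1% (v/v) final. Cultures were shaken at 37 °C for 8 h and read at OD450. Inhibition % = (OD vehicle control − OD sample)/OD vehicle control × 100. Values are the mean of three independent experiments.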

The subject of experiment [2] is Bacillus subtilis. Briefly: Antibacterial activity against Bacillus subtilis assessed as growth inhibition at 100 umol/L after 8 hrs by ELISA plate reader analysis relative to control. Format: functional. The following applies: read-out: GI. Put shortly:
as §1

Experiment [3] has as its system Staphylococcus aureus. Briefly: Antibacterial activity against Staphylococcus aureus assessed as growth inhibition at 100 umol/L after 8 hrs by ELISA plate reader analysis relative to control. Type of experiment: functional. To be noted: read-out: GI. Put shortly: as §1
The subject of experiment [4] is Staphylococcus aureus. Briefly: Antibacterial activity against Staphylococcus aureus assessed as lowest concentration required to reduce growth by 1% after 8 hrs by ELISA plate reader analysis relative to control. Type of experiment: functional. Summed up:
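MBC was found by broth microdilution. Inocula of 1×10^5 CFU/mL in LB were shaken at 37 °C with a series of compound concentrations, then read at OD450. MBC was defined as the lowest concentration reducing growth by 1% versus the inoculum control. Three independent experiments were run.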

Experiment [5] concerns Staphylococcus aureus. Briefly: Upregulation of hla gene expression in Staphylococcus aureus at 50 umol/L after 8 hrs by real-time RT-PCR analysis relative to control. Format: functional, organism-based. Summed up:
(§2)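 S. aureus ATCC 25923 at 2×10^7 CFU/mL in LB was exposed to 50 µmol/L compound, or LB alone, for 8 h at 37 °C. Total RNA was analysed by TaqMan real-time RT-PCR or semi-quantitative RT-PCR, normalised to gyrB. Fold change is versus time-matched medium-only cultures, with data pooled from three experiments.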
On the technique in general: In qPCR the cycle at which signal appears reflects the starting amount.

Experiment [6] concerns Staphylococcus aureus. Briefly: Upregulation of hla gene expression in Staphylococcus aureus at 50 umol/L after 8 hrs by semi-quantitative RT-PCR analysis relative to control. Type of experiment: functional, organism-based. Put shortly:
as §2

Experiment [7] concerns Staphylococcus aureus. Briefly: Upregulation of sbi gene expression in Staphylococcus aureus at 50 umol/L after 8 hrs by real-time RT-PCR analysis relative to control. Format: functional, organism-based. Put shortly: as §2
Experiment [8] deals with Staphylococcus aureus. Briefly: Upregulation of sbi gene expression in Staphylococcus aureus at 50 umol/L after 8 hrs by semi-quantitative RT-PCR analysis relative to control. Format: functional, organism-based. Put shortly:
as §2

The test system of experiment [9] is Staphylococcus aureus. Briefly: Upregulation of mecA gene expression in Staphylococcus aureus at 50 umol/L after 8 hrs by real-time RT-PCR analysis relative to control. Format: functional, organism-based. Summed up:
as §2

The subject of experiment [10] is Staphylococcus aureus. Briefly: Upregulation of mecA gene expression in Staphylococcus aureus at 50 umol/L after 8 hrs by semi-quantitative RT-PCR analysis relative to control. Type of experiment: functional, organism-based. Summed up: as §2
The subject of experiment [11] is Staphylococcus aureus. Briefly: Downregulation of saeR gene expression in Staphylococcus aureus at 50 umol/L after 8 hrs by real-time RT-PCR analysis relative to control. Type of experiment: functional, organism-based. Summed up: as §2
The test system of experiment [12] is Staphylococcus aureus. Briefly: Downregulation of saeR gene expression in Staphylococcus aureus at 50 umol/L after 8 hrs by semi-quantitative RT-PCR analysis relative to control. Type of experiment: functional, organism-based. Put shortly: as §2
The subject of experiment [13] is Staphylococcus aureus. Briefly: Downregulation of hla gene expression in Staphylococcus aureus at 50 umol/L after 8 hrs by real-time RT-PCR analysis relative to control. Type of experiment: functional, organism-based. Summed up:
as §2

For experiment [14], the system named is Staphylococcus aureus. Briefly: Downregulation of hla gene expression in Staphylococcus aureus at 50 umol/L after 8 hrs by semi-quantitative RT-PCR analysis relative to control. Format: functional, organism-based. Summed up: as §2
The test system of experiment [15] is Staphylococcus aureus. Briefly: Downregulation of mecA gene expression in Staphylococcus aureus at 50 umol/L after 8 hrs by real-time RT-PCR analysis relative to control. Type of experiment: functional. Put shortly: as §2
The subject of experiment [16] is Staphylococcus aureus. Briefly: Downregulation of mecA gene expression in Staphylococcus aureus at 50 umol/L after 8 hrs by semi-quantitative RT-PCR analysis relative to control. Format: functional. Summed up:
as §2

Consider `COC(=O)[C@H](Cc1ccccc1)/N=C/c1ccccc1O`, for which the inhibition of growth at 100 µM worked out at 14.6% in experiment [1], 4.21% in experiment [2] and 86.9% in experiment [3]. Further, the MBC in experiment [4] came out at 13.8 µM (≈ 3.91 µg/mL). Besides, the result in [5], in experiment [6], in [7], in experiment [8], in experiment [9] and in experiment [10] was Active. The outcome in experiment [11] and in [12] was Active.
Take `CC(C)(C)c1cc(/C=N/NC(=O)c2ccccc2O)c(O)c(C(C)(C)C)c1`: the inhibition of growth at 100 µM in experiment [1] was found to be 13.9%; in [3] it was 70.9%. For the same molecule, the MBC in experiment [4] came out at 19 µM (≈ 7 µg/mL). Besides, the outcome in experiment [13], in experiment [14], in [7], in experiment [8], in experiment [11] and in experiment [12] was Active. In addition, the “fold change (FC)” value in experiment [15] and in experiment [16] was 2 in each case.

One may read the MBC as the smallest concentration meeting the test's criterion for killing.
